Results on one molecule are retold here after ChEMBL document CHEMBL1147092, “Pharmacokinetic/pharmacodynamic factors influencing emergence of resistance to linezolid in an in vitro model” (Antimicrob Agents Chemother, 2007).

In general, half-life refers to the time in which the quantity being followed falls by half. A lower half-life goes with rapid decline. A word on the MIC: it is the lowest concentration that inhibits growth of the organism. Higher therefore signals a less susceptible organism.

Data set [1] relates to Staphylococcus aureus. Briefly: Area under population analysis profile for heteroresistant vancomycin-intermediate Staphylococcus aureus Mu3 using in vitro PK/PD model relative to growth control with 120 mg/24 hrs continuous infusion regimen after 72 hrs. It counts as functional. Put shortly: (§1)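 Bacteria recovered after 72 h of a 2.0-μg/ml continuous infusion in a flow-through BHI model (duplicates). 50 μl of a 0.5 McFarland suspension or dilutions were spiral-plated on BHI agar with linezolid 0–5 μg/ml and incubated 35°C for 48 h; counting limit 20 CFU/ml. Area under the log10 CFU/ml vs concentration curve (trapezoidal) is compared with the 72-h growth control.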

For data set [2], the system named is Staphylococcus aureus. Nature of the data set: Bactericidal activity against vancomycin-intermediate Staphylococcus aureus Mu50 assessed as reduction of CFU using in vitro PK/PD model with human dosage regimen 600 mg every 12 hrs after 24 hrs. It is filed as functional. Put shortly: (§2)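 Flow-through in vitro PK/PD model in BHI broth at 37°C, 5-h half-life (Vd 290 ml); exponential-phase inoculum 10^6 CFU/ml, duplicates with growth controls. […] Viable counts by saline dilution, plating on nutrient agar, 37°C 24 h; bactericidal = >3-log10 CFU/ml drop.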

The test system of data set [3] is Enterococcus faecium. Briefly: Bactericidal activity against vancomycin-resistant Enterococcus faecium ATCC 700221 assessed as reduction of CFU using in vitro PK/PD model with human dosage regimen 600 mg every 12 hrs at 24 hrs. It counts as functional. The procedure, abridged: (§3)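 Flow-through central chamber of BHI broth at 37°C, with pumped clearance set for a 5-h half-life (volume of distribution 290 ml). Exponential-phase inoculum was 10^6 CFU/ml, in duplicate, with growth controls. Samples taken 0–72 h were diluted in saline, plated on nutrient agar and incubated 37°C for 24 h; quantification limit 50 CFU/ml. Drug levels were checked by HPLC. Reduction is the log10 CFU/ml fall.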

Data set [4] can be described thus: Half life for simulated intermittent-dosage regimen at 120 mg every 12 hrs using in vitro PK/PD model.
Data set [5] concerns Staphylococcus aureus. Nature of the data set: Antibacterial activity against methicillin-resistant Staphylococcus aureus ATCC 43300 using in vitro PK/PD model with 120 mg/24 hr continuous infusion simulated regimen after 72 hrs. It is filed as functional. Conditions: ATCC 43300, 72 h.
The subject of data set [6] is Enterococcus faecium. Briefly: Bactericidal activity against vancomycin-resistant Enterococcus faecium ATCC 700221 assessed as reduction of CFU using in vitro PK/PD model with 120 mg/24 hr continuous infusion simulated regimen after 48 hrs. It is filed as functional. The procedure, abridged: as §3
The subject of data set [7] is Staphylococcus aureus. Briefly: Antibacterial activity against heteroresistant vancomycin-intermediate Staphylococcus aureus Mu3 using in vitro PK/PD model with 120 mg/24 hr continuous infusion simulated regimen after 72 hrs. It is filed as functional. To be noted: Mu3, 72 h.
The test system of data set [8] is Staphylococcus aureus. Briefly: Area under population analysis profile for vancomycin-intermediate Staphylococcus aureus Mu50 using in vitro PK/PD model relative to growth control with 120 mg/24 hrs continuous infusion regimen after 72 hrs. It is filed as functional.
The nature of data set [9]: Half life for simulated intermittent-dosage regimen at 600 mg every 12 hrs using in vitro PK/PD model.
For data set [10], the system named is Staphylococcus aureus. Nature of the data set: Bactericidal activity against vancomycin-intermediate Staphylococcus aureus Mu50 assessed as reduction of CFU using in vitro PK/PD model with human dosage regimen 120 mg every 12 hrs after 24 hrs. It counts as functional. Put shortly:
as §3

Data set [11] has as its system Staphylococcus aureus. Briefly: Bactericidal activity against methicillin-resistant Staphylococcus aureus ATCC 43300 assessed as reduction of CFU using in vitro PK/PD model with human dosage regimen 600 mg every 12 hrs after 24 hrs. It counts as functional. Put shortly: as §3
For data set [12], the system named is Staphylococcus aureus. Briefly: Area under population analysis profile for methicillin-resistant Staphylococcus aureus using in vitro PK/PD model relative to growth control with 120 mg/24 hrs continuous infusion regimen after 72 hrs. It is filed as functional. The procedure, abridged:
as §1

In data set [13] the test system is Staphylococcus aureus. Nature of the data set: Bactericidal activity against vancomycin-intermediate Staphylococcus aureus Mu50 assessed as reduction of CFU using in vitro PK/PD model with 120 mg/24 hr continuous infusion simulated regimen after 48 hrs. It is filed as functional. The procedure, abridged:
as §2

The test system of data set [14] is Enterococcus faecium. Briefly: Antibacterial activity against vancomycin-resistant Enterococcus faecium ATCC 700221 by microdilution method. It counts as functional. The procedure, abridged:
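Standard broth microdilution in cation-adjusted Mueller-Hinton broth, run in four replicates at baseline. Before testing, the strain was held at −80°C in tryptone soy broth with 20% glycerol and subcultured on horse blood agar for 24 h at 35°C.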

Data set [15] deals with Staphylococcus aureus. Nature of the data set: Bactericidal activity against heteroresistant vancomycin-intermediate Staphylococcus aureus Mu3 assessed as reduction of CFU using in vitro PK/PD model with human dosage regimen 600 mg every 12 hrs after 24 hrs. It is filed as functional. Put shortly: as §3
Data set [16] concerns Enterococcus faecium. Nature of the data set: Area under population analysis profile for vancomycin-resistant Enterococcus faecium ATCC 700221 using in vitro PK/PD model relative to growth control with 120 mg/24 hrs continuous infusion regimen after 72 hrs. It counts as functional. Put shortly: as §1

SMILES strings stand for the structures. In brackets after ≈: the same amount, converted by molar mass.

With `CC(=O)NC[C@H]1CN(c2ccc(N3CCOCC3)c(F)c2)C(=O)O1` [LINEZOLID], the AUPAP with Staphylococcus aureus [1] turned out to be 70.2%; in the data set with Staphylococcus aureus [8], 90.2%; with Staphylococcus aureus [12], 178%; with Enterococcus faecium [16], 40%. Further, the log10CFU/ml is given as 3.3 in the data set with Staphylococcus aureus [2]; 3.8 in the data set on Enterococcus faecium [3]; greater than 3 in the data set with Enterococcus faecium [6]; greater than 3 in the data set on Staphylococcus aureus [10]; 3.9 in the data set on Staphylococcus aureus [11]; greater than 3 in the data set on Staphylococcus aureus [13]. Moreover, in the data set on Staphylococcus aureus [15], the log10CFU/ml is 3.1. Also, the half-life at 12 h in data set [4] and in data set [9] was 5.32 h throughout. Further, the MIC with Staphylococcus aureus [5] is no less than 8 µg/mL; in the data set on Staphylococcus aureus [7] it was no less than 8 µg/mL; against Enterococcus faecium [14], 2 µg/mL (≈ 5.93 µM).
